Test results reported in ChEMBL document CHEMBL3352189 (J Med Chem, 2014).
Converted amounts (≈) assume the structure as drawn. The source made the active and inactive calls. The rule behind the calls is not given here.

Legend:
[1] = molecular target: Cytochrome P450 2C19 (Homo sapiens, UniProt P33261); experiment: Inhibition of human CYP2C19 at 10 uM; assay type: ADME; conditions: 10 µM
[2] = tested on: Venezuelan equine encephalitis virus; experiment: Antiviral activity against Venezuelan equine encephalitis virus TC83 infected in Vero 76 cells assessed as reduction in virus-induced cytopathic effect after 2 days by Celltiter-Glo reagent based assay; assay type: functional, organism-based; conditions: TC83, Vero 76, 48 h
[3] = Cytotoxicity against african green monkey Vero 76 cells after 3 days by Celltiter-Glo reagent based assay; assay type: cell-based; conditions: chlorocebus sabaeus, vero 76, 72 h
Outline: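 Vero 76 cells were seeded overnight at 12 000/well and given an 8-point 2-fold compound series (20 mM DMSO stock) in EMEM/10% FBS with no virus. Viability was read by CellTiter-Glo after 3 days relative to untreated cells. Run in duplicate; CC50 from a four-parameter logistic or sigmoidal fit.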

[4] = Selectivity index, ratio of CC50 for african green monkey Vero 76 cells to EC50 for Venezuelan equine encephalitis virus TC83; assay type: toxicity, cell-based; conditions: read-out: Ratio CC50/EC50
[5] = tested on: Venezuelan equine encephalitis virus; experiment: Antiviral activity against Venezuelan equine encephalitis virus V3526 infected in Vero 76 cells assessed as reduction in virus-induced cytopathic effect after 2 days by Celltiter-Glo reagent based assay; assay type: functional, organism-based; conditions: V3526, Vero 76, 48 h
[6] = tested on: Venezuelan equine encephalitis virus; experiment: Antiviral activity against Venezuelan equine encephalitis virus TrD infected in Vero 76 cells assessed as reduction in virus-induced cytopathic effect after 2 days by Celltiter-Glo reagent based assay; assay type: functional, organism-based; conditions: Vero 76, 48 h
[7] = tested on: Venezuelan equine encephalitis virus; experiment: Antiviral activity against Venezuelan equine encephalitis virus TC83 infected in Vero 76 cells assessed as reduction in viral titer at 1 uM by crystal violet staining based microplaque assay relative to untreated control; assay type: functional
[8] = tested on: Venezuelan equine encephalitis virus; experiment: Antiviral activity against Venezuelan equine encephalitis virus TrD infected in Vero 76 cells assessed as reduction in viral titer at 5 uM by crystal violet staining based microplaque assay relative to untreated control; assay type: functional, organism-based
[9] = tested on: Venezuelan equine encephalitis virus; experiment: Antiviral activity against Venezuelan equine encephalitis virus TrD infected in Vero 76 cells assessed as reduction in viral titer at 1 uM by crystal violet staining based microplaque assay relative to untreated control; assay type: functional
[10] = tested on: Venezuelan equine encephalitis virus; experiment: Antiviral activity against Venezuelan equine encephalitis virus TrD infected in Vero 76 cells assessed as reduction in viral titer at 0.5 uM by crystal violet staining based microplaque assay relative to untreated control; assay type: functional, organism-based
[11] = tested on: Venezuelan equine encephalitis virus; experiment: Antiviral activity against Venezuelan equine encephalitis virus TC83 infected in Vero 76 cells assessed as reduction in viral titer by crystal violet staining based microplaque assay relative to untreated control; assay type: functional, organism-based; conditions: TC83, Vero 76
[12] = Aqueous solubility in PBS buffer; assay type: physicochemical
Outline: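 Solubility measured in 1× PBS at pH 7.4.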

[13] = Permeability at pH 7.4 by PAMPA assay; assay type: ADME
[14] = molecular target: CYP2D6 (Homo sapiens, UniProt P10635); experiment: Inhibition of human CYP2D6 at 10 uM; assay type: ADME
Chain of CYP2D6 (P10635 whole entry): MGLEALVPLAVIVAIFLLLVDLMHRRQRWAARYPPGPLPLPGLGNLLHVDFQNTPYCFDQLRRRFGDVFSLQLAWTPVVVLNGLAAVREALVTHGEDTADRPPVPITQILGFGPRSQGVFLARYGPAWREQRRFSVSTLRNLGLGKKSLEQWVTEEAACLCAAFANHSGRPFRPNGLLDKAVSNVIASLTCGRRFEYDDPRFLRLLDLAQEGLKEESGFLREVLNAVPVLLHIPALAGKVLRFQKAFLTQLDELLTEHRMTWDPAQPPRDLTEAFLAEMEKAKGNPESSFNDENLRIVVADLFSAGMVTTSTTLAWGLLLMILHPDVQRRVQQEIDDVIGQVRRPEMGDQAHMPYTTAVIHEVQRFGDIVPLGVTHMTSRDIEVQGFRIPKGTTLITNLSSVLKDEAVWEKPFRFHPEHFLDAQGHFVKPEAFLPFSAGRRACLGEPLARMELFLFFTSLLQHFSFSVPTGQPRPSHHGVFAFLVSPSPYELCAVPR

Chain of Cytochrome P450 2C19 (P33261 whole entry): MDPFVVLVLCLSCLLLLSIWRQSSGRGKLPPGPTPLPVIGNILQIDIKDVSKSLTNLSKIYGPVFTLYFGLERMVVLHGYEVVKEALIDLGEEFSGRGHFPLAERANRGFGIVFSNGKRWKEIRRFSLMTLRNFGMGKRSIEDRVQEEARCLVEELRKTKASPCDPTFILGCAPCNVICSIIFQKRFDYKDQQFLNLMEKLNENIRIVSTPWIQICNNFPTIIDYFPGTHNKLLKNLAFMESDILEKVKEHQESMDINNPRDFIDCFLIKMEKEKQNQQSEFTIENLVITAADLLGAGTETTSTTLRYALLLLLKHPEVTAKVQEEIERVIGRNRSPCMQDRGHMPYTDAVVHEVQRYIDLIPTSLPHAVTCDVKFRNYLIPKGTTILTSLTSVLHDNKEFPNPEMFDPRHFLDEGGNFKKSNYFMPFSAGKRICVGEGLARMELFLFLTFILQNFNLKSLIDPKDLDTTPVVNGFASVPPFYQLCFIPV

**Q.** With `Cc1c(OCC(F)(F)F)ccnc1C[S+]([O-])c1nc2ccccc2[nH]1` (centres undefined) [LANSOPRAZOLE] as the molecule, how does the “inhibition (INH)” value [1] read?
**A.** 86%

**Q.** Which EC50 [2] does the source give for `COc1ccc(NC(=O)c2cc([N+](=O)[O-])ccc2/N=C2\CN(C)CCN2C)cc1` here?
**A.** 40 nM

**Q.** And the CC50 [3]?
**A.** > 50000 nM

**Q.** What about the selectivity ratio [4] of the same molecule?
**A.** > 1250

**Q.** What about the EC50 [5] of the same molecule?
**A.** 20 nM

**Q.** And the EC50 [6]?
**A.** 50 nM

**Q.** And the “fold change (FC)” value [7]?
**A.** 16000000

**Q.** And the inhibition [8]?
**A.** Active

**Q.** What about the inhibition [9] of the same molecule?
**A.** Active

**Q.** And the inhibition [10]?
**A.** Active

**Q.** What about the EC50 [11] of the same molecule?
**A.** 170 nM

**Q.** And the solubility [12]?
**A.** 105.6 µg/mL (≈ 266 µM)

**Q.** Which permeability [13] does the source give for `Cn1c(=O)c2[nH]cnc2n(C)c1=O.O` [THEOPHYLLINE] here?
**A.** 0.32 ×10⁻⁶ cm/s

**Q.** Which inhibition at 10 µM [14] does the source give for `C=C[C@H]1C[N@@]2CC[C@H]1C[C@@H]2[C@@H](O)c1ccnc2ccc(OC)cc12` [QUINIDINE] here?
**A.** 88%
